Experimental data published in ChEMBL document CHEMBL4251669, “Identification of Gibberellic Acid Derivatives That Deregulate Cholesterol Metabolism in Prostate Cancer Cells” (2018).
Activity calls are given as the source filed them. No cut-off for these calls is given here.

How the values were obtained:
[1] = system: LNCaP; assay: Cytotoxicity against human LNCAP cells assessed as reduction in cell viability at 10 uM after 72 hrs by alamar blue assay relative to control; format: functional
Outline: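 LNCaP cells (ATCC) in phenol-red-free RPMI-1640 with 5% FBS, 37 °C, 5% CO2, seeded 4000/well for 24 h, then exposed 72 h. Stocks in DMSO, final DMSO 0.3%; DMSO as negative and vinblastine 50 nM as positive control. Viability read by alamarBlue metabolic reduction. Triplicate points, at least three independent experiments.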

[2] = system: LNCaP; assay: Induction of cholesterol metabolism deregulation in human LNCAP cells assessed as reduction in NBD-cholesterol uptake at 30 uM after 48 hrs by DAPI/Alexa fluor 633 phalloidin staining based high-content imaging analysis; format: functional, cell-based
Outline: (§1)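 LNCaP seeded 72 h on poly-L-ornithine-coated plates and treated 48 h in three replicate wells: DMSO vehicle, compounds at 30 μM, TOFA 10 μM or orlistat 20 μM. Then 3 h at 37 °C in serum-free RPMI with 0.2% BSA and 15 μM NBD-cholesterol. PFA-fixed, glycine-quenched, stained with DAPI and phalloidin. Imaged at 10× to 1000 cells/well; per-cell NBD mean fluorescence, about 3000 cells/treatment, mean ± SD.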

[3] = system: LNCaP; assay: Induction of cholesterol metabolism deregulation in human LNCAP cells assessed as effect on fatty acid uptake at 30 uM after 48 hrs by DAPI/Alexa fluor 633 phalloidin staining based high-content imaging analysis; format: functional, cell-based
[4] = system: LNCaP; assay: Induction of cholesterol metabolism deregulation in human LNCAP cells assessed as effect on cellular lipid content at 30 uM after 48 hrs by DAPI/Alexa fluor 633 phalloidin staining based high-content imaging analysis; format: functional, cell-based
[5] = system: LNCaP; assay: Induction of cholesterol metabolism deregulation in human LNCAP cells assessed as reduction in free NBD-cholesterol uptake
[6] = system: LNCaP; assay: Induction of cholesterol metabolism deregulation in human LNCAP cells assessed as reduction in NBD-cholesterol uptake at 20 uM after 48 hrs by DAPI/Alexa fluor 633 phalloidin staining based high-content imaging analysis; format: functional, cell-based; outline: as §1
[7] = system: LNCaP; assay: Induction of cholesterol metabolism deregulation in human LNCAP cells assessed as reduction in NBD-cholesterol uptake at 10 uM after 48 hrs by DAPI/Alexa fluor 633 phalloidin staining based high-content imaging analysis; format: functional, cell-based

| Structure (SMILES) | Activity [1] [%] | Activity [2] | Activity [3] | Activity [4] | Activity [5] | Activity [6] | Activity [7] |
| --- | --- | --- | --- | --- | --- | --- | --- |
| C=C1C[C@]23C[C@@]1(O)CC[C@H]2[C@@]12C=C[C@H](O)[C@](C)(C(=O)O1)[C@H]2[C@@H]3C(=O)NCc1ccc(Br)cc1 | <30 | Active | inactive | inactive | Active |  |  |
| CCCCCCCCCCC[C@@H](C[C@@H]1OC(=O)[C@H]1CCCCCC)OC(=O)[C@H](CC(C)C)NC=O |  |  |  |  |  | Active |  |
| C=C1C[C@]23C[C@@]1(O)CC[C@H]2[C@@]12C=C[C@H](O)[C@](C)(C(=O)O1)[C@H]2[C@@H]3C(=O)NCCc1ccc(OC)cc1 | <30 |  |  |  |  |  |  |
| C=C1C[C@]23C[C@@]1(O)CC[C@H]2[C@@]12C=C[C@H](O)[C@](C)(C(=O)O1)[C@H]2[C@@H]3C(=O)NCCc1ccc(Cl)cc1 | <30 |  |  |  |  |  |  |
| C=C1C[C@]23C[C@@]1(O)CC[C@H]2[C@@]12C=C[C@H](O)[C@](C)(C(=O)O1)[C@H]2[C@@H]3C(=O)NCc1ccccc1 | <30 |  |  |  |  |  |  |
| C=C1C[C@]23C[C@@]1(O)CC[C@H]2[C@@]12C=C[C@H](O)[C@](C)(C(=O)O1)[C@H]2[C@@H]3C(=O)NCCc1ccc(F)cc1 | <30 | Active | inactive | inactive | Active |  |  |
| C=C1C[C@]23C[C@@]1(O)CC[C@H]2[C@@]12C=C[C@H](O)[C@](C)(C(=O)O1)[C@H]2[C@@H]3C(=O)NCCc1cccs1 | <30 |  |  |  |  |  |  |
| C=C1C[C@]23C[C@@]1(O)CC[C@H]2[C@@]12C=C[C@H](O)[C@](C)(C(=O)O1)[C@H]2[C@@H]3C(=O)NCCc1ccccc1 | <30 |  |  |  |  |  |  |
| C=C1C[C@]23C[C@@]1(O)CC[C@H]2[C@@]12C=C[C@H](O)[C@](C)(C(=O)O1)[C@H]2[C@@H]3C(=O)NCc1ccc(Cl)cc1 | <30 | Active | inactive | inactive | Active |  |  |
| C=C1C[C@]23C[C@@]1(O)CC[C@H]2[C@@]12C=C[C@H](O)[C@](C)(C(=O)O1)[C@H]2[C@@H]3C(=O)NCc1ccc(OC)cc1 | <30 |  |  |  |  |  |  |
| C=C1C[C@]23C[C@@]1(O)CC[C@H]2[C@@]12C=C[C@H](O)[C@](C)(C(=O)O1)[C@H]2[C@@H]3C(=O)NCc1ccc(F)cc1 | <30 |  |  |  |  |  |  |
| C=C1C[C@]23C[C@@]1(O)CC[C@H]2[C@@]12C=C[C@H](O)[C@](C)(C(=O)O1)[C@H]2[C@@H]3C(=O)NCCc1ccc(Br)cc1 | <30 | Active | inactive | inactive | Active |  |  |
| C=C1C[C@]23C[C@@]1(O)CC[C@H]2[C@@]12C=C[C@H](O)[C@](C)(C(=O)O1)[C@H]2[C@@H]3C(=O)O [GIBBERELLIN GA3] | <30 | Active | inactive | inactive |  |  |  |
| C=C1C[C@]23C[C@@]1(O)CC[C@H]2[C@@]12C=C[C@H](O)[C@](C)(C(=O)O1)[C@H]2[C@@H]3C(=O)NCCc1ccccn1 | <30 | Active | inactive | inactive | Active |  |  |
| CCCCCCCCCCCCCCOc1ccc(C(=O)O)o1 |  |  |  |  |  |  | Active |
